Active and inactive are the calls of the source. Unless noted, the rule behind the calls is not given here.
What was measured:
[1] = test system: Leishmania donovani; assay: Cytotoxicity against SSG-resistant Leishmania donovani Ld39 by MTS assay; type: organism-based
How it was run: (§1)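 Promastigotes in Schneider's Drosophila medium (pH 6.9) with 10% heat-inactivated FCS, 4 mM glutamine and gentamicin at 27°C. Seeded at 10^5 cells/well, exposed to a range of modulator concentrations (up to 200 μM) for 72 h at 27°C. MTS/PMS added, 4 h colour development, OD 490 nm. Survival expressed relative to untreated wells; ≥2 independent experiments in triplicate.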

[2] = test system: Leishmania donovani; assay: Cytotoxicity against wild-type Leishmania donovani LdAG83 by MTS assay; type: organism-based; conditions: AG83; how it was run: as §1
[3] = test system: Leishmania enriettii; assay: Cytotoxicity against pentamidine-resistant Leishmania enriettii LePentR50 by MTS assay; type: organism-based; how it was run: as §1
[4] = test system: Leishmania enriettii; assay: Increase of pentamidine accumulation in drug-resistant Leishmania enriettii LePentR50 promastigotes at 30 uM after 3 hrs; type: functional, organism-based
How it was run: (§2)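 4-day-old LePentR50 promastigotes (2 × 10^8 cells/ml, 1 ml) incubated with 0.84 mM pentamidine plus modulator (0, 15, 30, 60 μM) for 3 h at 27°C in the dark. Cells washed with cold PBS and lysed in 75% acetonitrile by freeze-thaw. Pentamidine quantified by ion-pair C18 HPLC at 265 nm against a standard curve and expressed per mg protein. Triplicates, repeated twice.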

[5] = Resistance reversal as >50% reduction in SSG IC50 in drug-resistant Leishmania donovani Ld39 by MTS assay; type: functional
How it was run: (§3)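 Promastigotes seeded at 10^5 cells/well and incubated 72 h at 27°C with serial concentrations of SSG (L. donovani) or pentamidine (L. enriettii LePentR50), each with 6 μM modulator or DMSO solvent control. Survival read by MTS/PMS at 490 nm after 4 h. […] Triplicates per concentration.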

[6] = test system: Leishmania enriettii; assay: Increase of pentamidine accumulation in drug-resistant Leishmania enriettii LePentR50 promastigotes at 60 uM after 3 hrs; type: functional, organism-based; how it was run: as §2
[7] = Resistance reversal as >50% reduction in SSG IC50 in wild-type Leishmania donovani LdAG83 by MTS assay; type: functional; how it was run: as §3
[8] = Toxicity against pentamidine-resistance Leishmania enriettii LePentR50 upto 6 uM
[9] = test system: Leishmania donovani; assay: Increase of SSG accumulation in drug-resistant Leishmania donovani Ld39 at 60 uM relative to LdAG83 cells; type: functional, organism-based
How it was run: (§4)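 Axenic amastigotes made by shifting 4-day promastigotes into supplemented M199 at 37°C for 24 h. 1 ml (2 × 10^8 cells/ml) incubated with 0.05 mM SSG plus modulator (0, 30, 60 μM) for 3 h at 37°C. After PBS washes, cells digested in nitric acid. Total Sb measured by ICP-MS (m/z 121/123, In internal standard), in nmol/mg protein. Expressed as % of LdAG83; triplicates, two experiments.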

[10] = test system: Leishmania enriettii; assay: Cytotoxicity against drug-resistant Leishmania enriettii LePentR50 at 60 uM after 3 hrs; type: organism-based; conditions: in vitro
[11] = Resistance reversal as >50% reduction in pentamidine IC50 in Leishmania enriettii LeMDR1-/- by MTS assay; type: functional
How it was run: (§5)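 L. enriettii promastigotes are wild type, LeMDR1−/− (no drug in culture) or LeV160 (maintained in 160 μg/ml vinblastine). Seeded at 10^5 cells/well with graded pentamidine plus 6 μM modulator for 72 h at 27°C. MTS read-out at 490 nm gives the pentamidine IC50. Three independent experiments in triplicate.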

[12] = Effect on modulating pentamidine-resistance of Leishmania enriettii LePentR50 assessed as decrease in survival after 72 hrs by MTS; type: functional
How it was run: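 LePentR50 promastigotes seeded at 10^5 cells/well, exposed 72 h at 27°C to graded modulator alone or with 60 μg/ml pentamidine. MTS survival as percentage of untreated. […] Triplicates, three repeats.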

[13] = test system: Leishmania enriettii; assay: Increase of pentamidine accumulation in drug-resistant Leishmania enriettii LePentR50 promastigotes at 15 uM after 3 hrs; type: functional, organism-based; how it was run: as §2
[14] = Resistance reversal as >50% reduction in SSG IC50 in drug-resistant Leishmania donovani Ld2001 by MTS assay; type: functional; how it was run: as §3
[15] = Resistance reversal as >50% reduction in pentamidine IC50 in drug-resistant Leishmania enriettii LePentR50 by MTS assay; type: functional; how it was run: as §3
[16] = test system: Leishmania donovani; assay: Cytotoxicity against wild-type Leishmania donovani at 60 uM after 3 hrs; type: organism-based; conditions: in vitro
[17] = Effect on modulating SSG-resistance of Leishmania donovani Ld39 promastigotes assessed as reversal of resistance at 6 uM after 72 hrs by MTS; type: functional
How it was run: (§6)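 Ld39 or LdAG83 promastigotes seeded at 10^5 cells/well with serial SSG dilutions plus modulator (0, 1, 2, 4, 6 μM) for 72 h at 27°C. SSG concentrations differ between the two strains. Percentage survivors by MTS. Triplicate points, three separate experiments.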

[18] = test system: Leishmania donovani; assay: Increase of SSG accumulation in drug-resistant Leishmania donovani Ld2001 at 60 uM relative to LdAG83 cells; type: functional, organism-based; how it was run: as §4
[19] = Effect on modulating drug-resistance of wild type SSG-sensitive Leishmania donovani LdAG83 promastigotes assessed as reversal of resistance at 6 uM after 72 hrs by MTS; type: functional; how it was run: as §6
[20] = Resistance reversal as >50% reduction in pentamidine IC50 in wild-type Leishmania enriettii by MTS assay; type: functional; how it was run: as §5
[21] = test system: Leishmania donovani; assay: Increase of SSG accumulation in drug-resistant Leishmania donovani Ld2001 at 30 uM relative to LdAG83 cells; type: functional, organism-based; how it was run: as §4
[22] = test system: Leishmania donovani; assay: Increase of SSG accumulation in drug-resistant Leishmania donovani Ld39 at 30 uM relative to LdAG83 cells; type: functional, organism-based; how it was run: as §4
[23] = Resistance reversal as >50% reduction in pentamidine IC50 in Leishmania enriettii LeV160 overexpressing LeMDR1 by MTS assay; type: functional; how it was run: as §5

For `O=c1cc(-c2ccc(OCCOCCOCCOCCOCCOc3ccc(-c4cc(=O)c5c(O)cc(O)cc5o4)cc3)cc2)oc2cc(O)cc(O)c12`, the IC50 [1] was 42 µM, the IC50 [2] was 30 µM and the IC50 [3] was 70 µM.

Compound `O=c1cc(-c2ccc(OCCOCCOCCOCCOCCOCCOCCOCCOCCOc3ccc(-c4cc(=O)c5c(O)cc(O)cc5o4)cc3)cc2)oc2cc(O)cc(O)c12` has an IC50 [1] of 14 µM and an IC50 [2] of 10 µM.

With `O=c1cc(-c2ccc(OCCOCCOCCO)cc2)oc2cc(O)cc(O)c12` the IC50 [1] was over 200 µM, the IC50 [2] was over 200 µM and the IC50 [3] was over 200 µM.

`O=c1cc(-c2ccc(OCCOCCOCCOCCOCCOCCOc3ccc(-c4cc(=O)c5c(O)cc(O)cc5o4)cc3)cc2)oc2cc(O)cc(O)c12` gave an IC50 [1] of 13 µM, an IC50 [2] of 11 µM and an IC50 [3] of 40 µM.

Compound `O=c1cc(-c2ccc(O)cc2)oc2cc(O)cc(O)c12` [APIGENIN] has an IC50 [1] of 43 µM, an IC50 [2] of 32 µM and an IC50 [3] of 55 µM.

Compound `O=c1cc(-c2ccc(OCCOCCOCCOCCOCCOCCOCCOCCOc3ccc(-c4cc(=O)c5c(O)cc(O)cc5o4)cc3)cc2)oc2cc(O)cc(O)c12` has an IC50 [1] of 14 µM and an IC50 [2] of 12 µM.

In the case of `O=c1cc(-c2ccc(OCCOCCOCCOCCOc3ccc(-c4cc(=O)c5c(O)cc(O)cc5o4)cc3)cc2)oc2cc(O)cc(O)c12`, the Drug uptake [4] is reported as 4.69 µM, the Resistance reversal [5] is reported as “Active” and the Drug uptake [6] is reported as 26.6 µM. The Resistance reversal [7] was “inactive”, the Toxicity [8] was “Not Toxic” and the Drug uptake [9] was 90%. For the same compound, the Activity [10] was “Not Active”, the Resistance reversal [11] was “Active” and the EC50 [12] was 0.94 µM. The Drug uptake [13] was 2.95 µM, the Resistance reversal [14] was “Active” and the Resistance reversal [15] was “Active”. For the same compound, the IC50 [1] was 10 µM, the Activity [16] was “Not Active” and the Resistance reversal [17] was “Dose-dependent effect”. For the same compound, the IC50 [2] was 7 µM, the Drug uptake [18] was 69% and the Resistance reversal [19] was “inactive”. For the same compound, the Resistance reversal [20] was “Active”, the Drug uptake [21] was 83% and the Drug uptake [22] was 74%. The IC50 [3] was over 200 µM and the Resistance reversal [23] was “Active”.

In the case of `O=c1cc(-c2ccc(OCCOCCOCCOCCOCCOCCOCCOCCOCCOCCOc3ccc(-c4cc(=O)c5c(O)cc(O)cc5o4)cc3)cc2)oc2cc(O)cc(O)c12`, the IC50 [1] is reported as over 200 µM and the IC50 [2] is reported as over 200 µM.

In the case of `O=c1cc(-c2ccc(OCCOCCOCCOc3ccc(-c4cc(=O)c5c(O)cc(O)cc5o4)cc3)cc2)oc2cc(O)cc(O)c12`, the Resistance reversal [5] is reported as “Active”, the Resistance reversal [7] is reported as “inactive” and the Resistance reversal [11] is reported as “Active”. For the same compound, the EC50 [12] was 1.85 µM, the Resistance reversal [14] was “Active” and the Resistance reversal [15] was “Active”. For the same compound, the IC50 [1] was 11 µM, the Resistance reversal [17] was “Dose-dependent effect” and the IC50 [2] was 8 µM. The Resistance reversal [23] was “Active”.

`O=c1cc(-c2ccc(OCCOCCOCCOCCOCCOCCOCCOCCOCCOCCOCCOCCOCCOc3ccc(-c4cc(=O)c5c(O)cc(O)cc5o4)cc3)cc2)oc2cc(O)cc(O)c12` gave an IC50 [1] of 60 µM and an IC50 [2] of 50 µM.

Compound `O=c1cc(-c2ccc(OCCOc3ccc(-c4cc(=O)c5c(O)cc(O)cc5o4)cc3)cc2)oc2cc(O)cc(O)c12` has an IC50 [2] of 95 µM.
